Reference: ChEMBL document CHEMBL4610039, “Design, synthesis and apoptosis-related antiproliferative activities of chelidonine derivatives” (Bioorg Med Chem Lett, 2020)

Tests used:
[1] = test system: HCT-116; experiment: Antiproliferative activity against human HCT116 cells assessed as reduction in cell growth after 72 hrs by MTT assay; type: functional, cell-based; conditions: HCT-116, 72 h
Summary of the method: (§1)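 Human HepG2, MCF-7, HCT-116 and K562 tumour cells plus normal L-02 hepatocytes and PBMCs were exposed to compounds for 72 h and growth was read by MTT. 5-Fu served as positive control. IC50 is the concentration inhibiting 50% of cell growth, given as mean ± standard deviation of three independent experiments.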

[2] = test system: L02; experiment: Antiproliferative activity against human L02 cells assessed as reduction in cell growth after 72 hrs by MTT assay; type: functional, cell-based; conditions: L02, 72 h; summary of the method: as §1
[3] = test system: PBMC; experiment: Cytotoxicity against human PBMC assessed as reduction in cell growth after 72 hrs by MTT assay; type: cell-based; summary of the method: as §1
[4] = test system: K562; experiment: Antiproliferative activity against human K562 cells assessed as reduction in cell growth after 72 hrs by MTT assay; type: functional, cell-based; conditions: K562, 72 h; summary of the method: as §1
[5] = test system: MCF7; experiment: Antiproliferative activity against human MCF7 cells assessed as reduction in cell growth after 72 hrs by MTT assay; type: functional, cell-based; conditions: MCF7, 72 h; summary of the method: as §1
[6] = test system: HepG2; experiment: Antiproliferative activity against human HepG2 cells assessed as reduction in cell growth after 72 hrs by MTT assay; type: functional, cell-based; conditions: HepG2, 72 h; summary of the method: as §1

Structure (SMILES)	IC50 [1]	IC50 [2]	IC50 [3]	IC50 [4]	IC50 [5]	IC50 [6]
CN1Cc2c(ccc3c2OCO3)[C@@H]2[C@H]1c1cc3c(cc1C[C@@H]2O)OCO3 [CHELIDONINE]	> 40 µM	> 40 µM	> 40 µM	17.7 µM	> 40 µM	> 40 µM
CN1Cc2c(ccc3c2OCO3)[C@H]2[C@@H](OC(=O)CCC(=O)NCCOc3no[n+]([O-])c3S(=O)(=O)c3ccccc3)Cc3cc4c(cc3[C@H]21)OCO4	11.5 µM	27.7 µM	> 40 µM	3.17 µM	7.94 µM	11.4 µM
CN1Cc2c(ccc3c2OCO3)[C@H]2[C@@H](OC(=O)CCC(=O)OCCCOc3no[n+]([O-])c3S(=O)(=O)c3ccccc3)Cc3cc4c(cc3[C@H]21)OCO4	15.7 µM	14.6 µM	> 40 µM	3.08 µM	3.68 µM	10.5 µM
CN1Cc2c(ccc3c2OCO3)[C@H]2[C@@H](OC(=O)CCC(=O)OCCCCCCOc3no[n+]([O-])c3S(=O)(=O)c3ccccc3)Cc3cc4c(cc3[C@H]21)OCO4	16.6 µM	> 40 µM	> 40 µM	7.61 µM	7.94 µM	9.45 µM
CN1Cc2c(ccc3c2OCO3)[C@H]2[C@@H](OC(=O)CCCC(=O)OCCCCOc3no[n+]([O-])c3S(=O)(=O)c3ccccc3)Cc3cc4c(cc3[C@H]21)OCO4	19.1 µM	> 40 µM	> 40 µM	6.14 µM	6.81 µM	19.6 µM
CN1Cc2c(ccc3c2OCO3)[C@H]2[C@@H](OC(=O)CCCC(=O)NCCCOc3no[n+]([O-])c3S(=O)(=O)c3ccccc3)Cc3cc4c(cc3[C@H]21)OCO4	7.25 µM	19.9 µM	> 40 µM	3.18 µM	5.29 µM	10.7 µM
CN1Cc2c(ccc3c2OCO3)[C@H]2[C@@H](OC(=O)CCC(=O)OCCCCOc3no[n+]([O-])c3S(=O)(=O)c3ccccc3)Cc3cc4c(cc3[C@H]21)OCO4	8.27 µM	19.7 µM	> 40 µM	2.91 µM	4.78 µM	6.39 µM
O=c1[nH]cc(F)c(=O)[nH]1 [FLUOROURACIL]	6.86 µM	> 40 µM	> 40 µM	3.94 µM	26.7 µM	32.6 µM
CN1Cc2c(ccc3c2OCO3)[C@H]2[C@@H](OC(=O)CCCC(=O)OCCCCCCOc3no[n+]([O-])c3S(=O)(=O)c3ccccc3)Cc3cc4c(cc3[C@H]21)OCO4	> 40 µM	> 40 µM	> 40 µM	9.59 µM	13.2 µM	> 40 µM
CC(CNC(=O)CCCC(=O)O[C@H]1Cc2cc3c(cc2[C@@H]2[C@H]1c1ccc4c(c1CN2C)OCO4)OCO3)Oc1no[n+]([O-])c1S(=O)(=O)c1ccccc1 (stereo partly specified)	12.2 µM	23.4 µM	> 40 µM	2.68 µM	4.92 µM	7.59 µM
CN1Cc2c(ccc3c2OCO3)[C@H]2[C@@H](OC(=O)CCCC(=O)OCCOCCOc3no[n+]([O-])c3S(=O)(=O)c3ccccc3)Cc3cc4c(cc3[C@H]21)OCO4	8.47 µM	16.5 µM	> 40 µM	2.6 µM	6.55 µM	6.55 µM
CN1Cc2c(ccc3c2OCO3)[C@H]2[C@@H](OC(=O)CCCC(=O)NCCOc3no[n+]([O-])c3S(=O)(=O)c3ccccc3)Cc3cc4c(cc3[C@H]21)OCO4	> 40 µM	> 40 µM	> 40 µM	12.1 µM	14.6 µM	26.4 µM
CN1Cc2c(ccc3c2OCO3)[C@H]2[C@@H](OC(=O)CCC(=O)NCCCOc3no[n+]([O-])c3S(=O)(=O)c3ccccc3)Cc3cc4c(cc3[C@H]21)OCO4	17.3 µM	36.5 µM	> 40 µM	9.8 µM	13.6 µM	16.8 µM
CN1Cc2c(ccc3c2OCO3)[C@H]2[C@@H](OC(=O)CCC(=O)OCC#CCOc3no[n+]([O-])c3S(=O)(=O)c3ccccc3)Cc3cc4c(cc3[C@H]21)OCO4	23.5 µM	28.2 µM	> 40 µM	3.78 µM	5.41 µM	14.4 µM
CN1Cc2c(ccc3c2OCO3)[C@H]2[C@@H](OC(=O)CCC(=O)OCCOCCOc3no[n+]([O-])c3S(=O)(=O)c3ccccc3)Cc3cc4c(cc3[C@H]21)OCO4	8.68 µM	23.9 µM	> 40 µM	4.52 µM	8.92 µM	8.65 µM
CC(CNC(=O)CCC(=O)O[C@H]1Cc2cc3c(cc2[C@@H]2[C@H]1c1ccc4c(c1CN2C)OCO4)OCO3)Oc1no[n+]([O-])c1S(=O)(=O)c1ccccc1 (stereo partly specified)	16.4 µM	> 40 µM	> 40 µM	6.94 µM	8.37 µM	19.4 µM
